Activity calls are given as the source filed them. The calls are words filed in the database; no cut-off is given here.
Tests used:
[1] = Clearance in rat at 2 mg/kg, iv and 10 mg/kg, po; assay type: ADME, organism-based; settings: in vivo
Method in brief: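 Rat pharmacokinetics after a single intravenous dose (2 mg/kg) and a single oral dose (10 mg/kg).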

Mus musculus = assay: Toxicity in mouse allografted with mouse NIH/3T3 cells assessed as decrease in body weight at 100 mg/kg, po qd administered for 2 weeks measured twice per week; assay type: organism-based, NIH3T3; parameters: dose 100 mg/kg, route oral; settings: in vivo, 336 h
Method in brief: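 Tumor fragments of 1 mm³ implanted s.c. in the right flank of nude mice with a trocar. Mice randomized once tumors reached 100–150 mm³. Oral dosing 7 days/week for 2 weeks; vehicle-only controls. Tumors measured twice weekly by microcaliper; body weight monitored.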

[2] = target: T1, Hepatocyte growth factor receptor (Homo sapiens, UniProt P08581); assay: Inhibition of c-Met in gefitinib-resistant human HCC827 cells assessed as inhibition of p44/42 phosphorylation at 0.5 uM after 2 hrs by Western blotting analysis in presence of gefitinib; assay type: cell-based
T1 sequence (P08581 whole entry): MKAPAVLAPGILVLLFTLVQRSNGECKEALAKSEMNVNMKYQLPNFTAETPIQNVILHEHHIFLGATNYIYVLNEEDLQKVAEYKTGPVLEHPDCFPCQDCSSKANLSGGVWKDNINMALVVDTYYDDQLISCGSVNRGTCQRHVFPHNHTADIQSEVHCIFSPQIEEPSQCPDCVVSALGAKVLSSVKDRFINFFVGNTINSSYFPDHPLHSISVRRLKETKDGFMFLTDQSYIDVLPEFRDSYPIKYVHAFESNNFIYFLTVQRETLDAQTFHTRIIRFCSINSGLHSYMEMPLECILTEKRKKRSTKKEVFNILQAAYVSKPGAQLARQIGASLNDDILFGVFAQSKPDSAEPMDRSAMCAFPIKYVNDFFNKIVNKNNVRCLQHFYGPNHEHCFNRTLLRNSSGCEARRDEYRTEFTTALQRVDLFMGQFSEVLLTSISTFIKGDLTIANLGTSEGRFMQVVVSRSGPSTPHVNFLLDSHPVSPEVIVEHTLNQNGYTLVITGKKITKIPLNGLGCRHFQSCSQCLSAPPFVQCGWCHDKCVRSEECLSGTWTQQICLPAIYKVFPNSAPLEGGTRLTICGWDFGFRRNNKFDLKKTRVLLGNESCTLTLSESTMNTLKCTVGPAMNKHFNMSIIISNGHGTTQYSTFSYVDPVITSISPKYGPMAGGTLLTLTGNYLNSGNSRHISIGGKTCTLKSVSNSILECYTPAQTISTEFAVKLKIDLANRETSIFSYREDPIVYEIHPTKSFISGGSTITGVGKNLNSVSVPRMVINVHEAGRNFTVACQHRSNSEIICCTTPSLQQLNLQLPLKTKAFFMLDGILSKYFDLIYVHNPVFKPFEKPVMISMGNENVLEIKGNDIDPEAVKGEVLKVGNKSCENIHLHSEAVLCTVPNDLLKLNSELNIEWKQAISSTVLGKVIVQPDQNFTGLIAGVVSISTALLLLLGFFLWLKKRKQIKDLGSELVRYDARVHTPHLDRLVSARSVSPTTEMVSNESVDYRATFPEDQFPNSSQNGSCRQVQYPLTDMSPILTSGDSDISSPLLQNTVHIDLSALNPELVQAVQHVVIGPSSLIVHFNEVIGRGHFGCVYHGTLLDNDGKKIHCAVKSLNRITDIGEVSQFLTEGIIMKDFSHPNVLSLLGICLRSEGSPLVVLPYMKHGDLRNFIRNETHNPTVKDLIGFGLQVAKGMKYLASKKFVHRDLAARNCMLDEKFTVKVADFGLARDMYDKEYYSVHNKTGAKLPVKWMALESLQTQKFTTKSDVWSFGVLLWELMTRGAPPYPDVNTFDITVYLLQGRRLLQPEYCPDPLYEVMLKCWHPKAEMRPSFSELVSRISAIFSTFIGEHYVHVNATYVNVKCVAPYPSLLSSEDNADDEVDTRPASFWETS
Method in brief: (§1)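 Cells grown to exponential phase, treated with compound 2 h at 37°C, lysed in 1× SDS sample buffer, resolved on 10% SDS-PAGE and transferred to nitrocellulose for immunoblotting.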

[3] = target: T1, Hepatocyte growth factor receptor; assay: Inhibition of c-Met in gefitinib-resistant human HCC827 cells assessed as inhibition of AKT phosphorylation at 0.5 uM after 2 hrs by Western blotting analysis in presence of gefitinib; assay type: cell-based; method in brief: as §1
[4] = target: T1, Hepatocyte growth factor receptor; assay: Inhibition of c-Met in gefitinib-resistant human HCC827 cells assessed as inhibition of p44/42 phosphorylation at 0.5 uM after 2 hrs by Western blotting analysis; assay type: cell-based; method in brief: as §1
[5] = target: T1, Hepatocyte growth factor receptor; assay: Inhibition of c-Met in gefitinib-resistant human HCC827 cells assessed as inhibition of AKT phosphorylation at 0.5 uM after 2 hrs by Western blotting analysis; assay type: cell-based; method in brief: as §1
[6] = target: T1, Hepatocyte growth factor receptor; assay: Inhibition of c-Met in human HCC827/GR5 cells assessed as potentiation of gefitinib-induced cell growth inhibition at 0.5 uM after 72 hrs; assay type: cell-based
BaF3 = assay: Induction of cell cycle arrest in mouse BAF3 cells expressing TPR/Met fusion protein assessed as accumulation at G1 phase at 1 uM after 24 hrs by propidium iodide staining-based FACS analysis (reference value: 26.6%); assay type: functional
SK-MEL-28 = assay: Antiproliferative activity against human SK-MEL-28 cells after 72 hrs; settings: SK-MEL-28, 72 h
MDA-MB-231 = assay: Antiproliferative activity against human MDA-MB-231 cells after 72 hrs; settings: MDA-MB-231, 72 h
NCI-H441 = assay: Antiproliferative activity against human NCI-H441 cells after 72 hrs; settings: NCI-H441, 72 h
[7] = Antiproliferative activity against human EBC1 cells after 72 hrs; settings: EBC-1, 72 h
SNU-5 = assay: Antiproliferative activity against human SNU5 cells after 72 hrs; settings: SNU-5, 72 h
[8] = target: T1, Hepatocyte growth factor receptor; assay: Inhibition of c-Met in human EBC1 cells assessed as inhibition of p44/42 phosphorylation at 0.16 to 20 uM after 2 hrs by Western blotting analysis; assay type: cell-based; method in brief: as §1
[9] = target: T1, Hepatocyte growth factor receptor; assay: Inhibition of c-Met in human MKN45 cells assessed as inhibition of p44/42 phosphorylation at 0.16 to 20 uM after 2 hrs by Western blotting analysis; assay type: cell-based; settings: MKN-45; method in brief: as §1
[10] = target: TPR/MET fusion protein (Mus musculus) (UniProt P16056+F6ZDS4); assay: Inhibition of TPR/Met phosphorylation in mouse NIH3T3 cells after 2 hrs by Western blotting analysis; assay type: cell-based; method in brief: as §1
[11] = target: T1, Hepatocyte growth factor receptor; assay: Inhibition of c-Met phosphorylation in human EBC1 cells after 2 hrs by Western blotting analysis; assay type: cell-based
Method in brief: (§2)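 Cells grown under regular conditions to exponential phase, exposed to compound at indicated concentrations for 2 h at 37°C, lysed in 1× SDS sample buffer. Lysates resolved on 10% SDS-PAGE and transferred to nitrocellulose for immunoblotting.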

[12] = target: T1, Hepatocyte growth factor receptor; assay: Competitive inhibition of c-Met (unknown origin) at 1.3 to 160 uM by Lineweaver-Burk plot analysis in presence of ATP
Method in brief: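 ATP-competition version of the poly(Glu,Tyr)4:1 ELISA kinase assay (60 min, 37°C, PY99 antibody detection, A490) run at various ATP concentrations; Lineweaver-Burk plot constructed.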

[13] = target: T1, Hepatocyte growth factor receptor; assay: Inhibition of c-Met phosphorylation in human MKN45 cells after 2 hrs by Western blotting analysis; assay type: cell-based; settings: MKN-45; method in brief: as §2
[14] = target: Vascular endothelial growth factor receptor 1 (Homo sapiens, UniProt P17948); assay: Inhibition of FLT1 (unknown origin) using poly (Glu, Tyr) 4:1 as substrate after 60 mins by ELISA
Method in brief: (§3)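 ELISA on wells precoated with 20 µg/mL poly(Glu,Tyr)4:1. Purified kinase with 10 µmol/L ATP in 50 mM HEPES pH 7.4, 50 mM MgCl₂, 0.5 mM MnCl₂, 0.2 mM Na₃VO₄, 1 mM DTT; 1% DMSO vehicle. 60 min at 37°C. Phosphotyrosine detected with PY99 antibody, then HRP anti-mouse IgG and o-phenylenediamine/H₂O₂, A490. Inhibition = [1−(A490/A490 control)]×100%; IC50 from curves.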

Ephrin type-B receptor 2 = Ephrin type-B receptor 2 (Homo sapiens, UniProt P29323); assay: Inhibition of EPHB2 (unknown origin) using poly (Glu, Tyr) 4:1 as substrate after 60 mins by ELISA; method in brief: as §3
[15] = target: Proto-oncogene tyrosine-protein kinase Src (Homo sapiens, UniProt P12931); assay: Inhibition of c-Src (unknown origin) using poly (Glu, Tyr) 4:1 as substrate after 60 mins by ELISA
Chain of Proto-oncogene tyrosine-protein kinase Src (P12931 2-536 limits assumed): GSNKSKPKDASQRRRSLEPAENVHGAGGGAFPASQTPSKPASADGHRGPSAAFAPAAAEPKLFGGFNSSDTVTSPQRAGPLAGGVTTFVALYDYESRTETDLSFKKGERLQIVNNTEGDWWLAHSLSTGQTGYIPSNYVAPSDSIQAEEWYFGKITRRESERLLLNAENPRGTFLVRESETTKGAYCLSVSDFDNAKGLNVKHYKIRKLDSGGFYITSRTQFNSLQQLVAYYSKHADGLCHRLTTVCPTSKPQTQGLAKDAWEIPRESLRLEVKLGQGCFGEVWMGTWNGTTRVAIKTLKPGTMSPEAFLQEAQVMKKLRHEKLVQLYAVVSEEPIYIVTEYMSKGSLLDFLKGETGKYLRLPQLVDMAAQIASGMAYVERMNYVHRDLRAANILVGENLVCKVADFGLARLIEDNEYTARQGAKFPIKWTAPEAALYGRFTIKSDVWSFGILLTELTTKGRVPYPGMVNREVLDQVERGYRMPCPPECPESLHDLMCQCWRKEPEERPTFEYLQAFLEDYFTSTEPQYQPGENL
Method in brief: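 Purified kinase incubated with 10 µmol/L ATP in wells pre-coated with 20 µg/mL poly(Glu,Tyr)4:1. Reaction ran 60 min at 37°C. Phosphotyrosine detected with PY99 antibody, then HRP anti-mouse IgG and o-phenylenediamine/H₂O₂, read at 490 nm. IC50 taken from inhibition curves.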

[16] = target: Epidermal growth factor receptor (Homo sapiens, UniProt P00533); assay: Inhibition of EGFR (unknown origin) using poly (Glu, Tyr) 4:1 as substrate after 60 mins by ELISA; method in brief: as §3
[17] = target: Proto-oncogene tyrosine-protein kinase receptor Ret (Homo sapiens, UniProt P07949); assay: Inhibition of RET (unknown origin) using poly (Glu, Tyr) 4:1 as substrate after 60 mins by ELISA; method in brief: as §3
Chain of Proto-oncogene tyrosine-protein kinase receptor Ret (P07949 whole entry): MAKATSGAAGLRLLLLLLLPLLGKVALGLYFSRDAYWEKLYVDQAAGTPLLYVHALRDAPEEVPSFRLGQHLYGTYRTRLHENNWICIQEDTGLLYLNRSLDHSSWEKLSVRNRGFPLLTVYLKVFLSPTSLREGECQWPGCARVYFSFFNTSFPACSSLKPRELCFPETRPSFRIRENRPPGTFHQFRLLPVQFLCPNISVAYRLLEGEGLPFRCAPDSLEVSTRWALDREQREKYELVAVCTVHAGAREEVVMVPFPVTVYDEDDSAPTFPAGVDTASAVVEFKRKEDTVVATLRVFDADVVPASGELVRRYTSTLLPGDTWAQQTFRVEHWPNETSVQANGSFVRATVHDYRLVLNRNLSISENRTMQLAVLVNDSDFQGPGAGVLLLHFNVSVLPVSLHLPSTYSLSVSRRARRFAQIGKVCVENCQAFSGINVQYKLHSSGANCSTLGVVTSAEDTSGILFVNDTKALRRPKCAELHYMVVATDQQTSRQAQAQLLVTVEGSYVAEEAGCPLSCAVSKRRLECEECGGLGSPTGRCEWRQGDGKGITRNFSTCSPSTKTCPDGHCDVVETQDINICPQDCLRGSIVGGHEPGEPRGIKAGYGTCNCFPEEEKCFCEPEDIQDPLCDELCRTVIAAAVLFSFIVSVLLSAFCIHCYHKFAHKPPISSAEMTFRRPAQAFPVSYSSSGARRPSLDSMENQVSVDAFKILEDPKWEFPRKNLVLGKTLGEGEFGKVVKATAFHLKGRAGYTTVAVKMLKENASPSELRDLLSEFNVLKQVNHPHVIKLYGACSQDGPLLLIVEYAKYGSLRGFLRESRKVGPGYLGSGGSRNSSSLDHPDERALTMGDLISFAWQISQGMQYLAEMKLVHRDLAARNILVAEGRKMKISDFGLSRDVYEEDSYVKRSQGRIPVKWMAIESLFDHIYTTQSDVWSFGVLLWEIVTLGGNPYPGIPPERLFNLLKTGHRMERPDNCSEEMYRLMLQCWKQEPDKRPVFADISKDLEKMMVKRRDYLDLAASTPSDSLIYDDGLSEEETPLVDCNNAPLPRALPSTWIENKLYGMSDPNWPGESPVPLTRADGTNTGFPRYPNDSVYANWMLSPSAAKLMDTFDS

[18] = target: Platelet-derived growth factor receptor alpha (Homo sapiens, UniProt P16234); assay: Inhibition of PDGFRalpha (unknown origin) using poly (Glu, Tyr) 4:1 as substrate after 60 mins by ELISA; method in brief: as §3
[19] = target: ALK tyrosine kinase receptor (Homo sapiens, UniProt Q9UM73); assay: Inhibition of ALK (unknown origin) using poly (Glu, Tyr) 4:1 as substrate after 60 mins by ELISA; method in brief: as §3
[20] = target: Macrophage-stimulating protein receptor (Homo sapiens, UniProt Q04912); assay: Inhibition of RON (unknown origin) using poly (Glu, Tyr) 4:1 as substrate after 60 mins by ELISA; method in brief: as §3
Chain of Macrophage-stimulating protein receptor (Q04912 25-304 limits assumed): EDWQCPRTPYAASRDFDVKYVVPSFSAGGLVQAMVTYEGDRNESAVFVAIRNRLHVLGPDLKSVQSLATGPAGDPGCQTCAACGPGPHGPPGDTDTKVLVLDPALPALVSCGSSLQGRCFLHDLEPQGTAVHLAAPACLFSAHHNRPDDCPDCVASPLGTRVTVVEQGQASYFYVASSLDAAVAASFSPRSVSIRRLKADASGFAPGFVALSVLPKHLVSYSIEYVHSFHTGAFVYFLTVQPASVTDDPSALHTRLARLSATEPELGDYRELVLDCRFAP
Chain of Macrophage-stimulating protein receptor (Q04912 310-1400 limits assumed): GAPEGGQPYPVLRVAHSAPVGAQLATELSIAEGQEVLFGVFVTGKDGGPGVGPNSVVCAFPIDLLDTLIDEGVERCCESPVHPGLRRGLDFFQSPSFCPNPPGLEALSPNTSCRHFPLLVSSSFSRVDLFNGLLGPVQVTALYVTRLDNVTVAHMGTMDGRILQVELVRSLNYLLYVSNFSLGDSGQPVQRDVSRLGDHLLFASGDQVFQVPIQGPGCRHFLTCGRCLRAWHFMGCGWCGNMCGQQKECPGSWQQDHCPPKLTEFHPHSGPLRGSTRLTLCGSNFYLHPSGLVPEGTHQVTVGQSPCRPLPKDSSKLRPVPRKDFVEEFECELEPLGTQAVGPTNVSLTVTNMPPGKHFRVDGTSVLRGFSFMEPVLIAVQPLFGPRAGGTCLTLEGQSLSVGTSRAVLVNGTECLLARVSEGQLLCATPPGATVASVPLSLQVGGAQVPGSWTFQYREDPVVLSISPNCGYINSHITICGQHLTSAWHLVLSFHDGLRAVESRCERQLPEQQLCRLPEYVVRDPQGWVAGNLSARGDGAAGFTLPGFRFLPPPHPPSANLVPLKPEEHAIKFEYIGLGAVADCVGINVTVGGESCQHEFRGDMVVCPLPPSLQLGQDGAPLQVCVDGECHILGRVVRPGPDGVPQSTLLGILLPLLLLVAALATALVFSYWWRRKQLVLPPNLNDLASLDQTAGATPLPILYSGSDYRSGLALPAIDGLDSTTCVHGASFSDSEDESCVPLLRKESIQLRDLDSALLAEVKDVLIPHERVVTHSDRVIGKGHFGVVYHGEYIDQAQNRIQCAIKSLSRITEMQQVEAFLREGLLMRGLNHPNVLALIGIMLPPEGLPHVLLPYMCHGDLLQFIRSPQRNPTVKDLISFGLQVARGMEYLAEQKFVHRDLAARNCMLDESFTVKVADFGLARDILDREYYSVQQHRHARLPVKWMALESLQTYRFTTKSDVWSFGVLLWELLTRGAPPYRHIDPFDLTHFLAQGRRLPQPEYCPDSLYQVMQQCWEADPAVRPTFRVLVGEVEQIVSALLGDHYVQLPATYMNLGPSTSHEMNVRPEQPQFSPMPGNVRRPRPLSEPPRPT

[21] = target: T1, Hepatocyte growth factor receptor; assay: Inhibition of c-Met (unknown origin) using poly (Glu, Tyr) 4:1 as substrate after 60 mins by ELISA

## C[C@@H](Sc1cc(-c2cnn(C3CCNCC3)c2)cnc1N)c1c(Cl)ccc(F)c1Cl
[1]
  clearance: 53 mL/min/kg
Mus musculus
  Activity: Non-toxic
[2]
  inhibition: Active
[3]
  inhibition: Active
[4]
  inhibition: inactive
[5]
  inhibition: inactive
[6]
  inhibition: Active
BaF3
  Activity: 69.6%
SK-MEL-28
  IC50: 9310 nM
MDA-MB-231
  IC50: 12100 nM
NCI-H441
  IC50: 15500 nM
[7]
  IC50: 710 nM
SNU-5
  IC50: 190 nM
[8]
  inhibition: Active
[9]
  inhibition: Active
[10]
  inhibition: Dose-dependent effect
[11]
  inhibition: Dose-dependent effect
[12]
  inhibition: Active
[13]
  inhibition: Dose-dependent effect
[14]
  IC50: > 1000 nM
Ephrin type-B receptor 2
  IC50: > 1000 nM
[15]
  IC50: > 1000 nM
[16]
  IC50: > 1000 nM
[17]
  IC50: > 1000 nM
[18]
  IC50: > 1000 nM
[19]
  IC50: 349 nM
[20]
  IC50: 336 nM
[21]
  IC50: 7.7 nM

— ChEMBL document CHEMBL2440064, “Synthesis and biological evaluation of 2-amino-5-aryl-3-benzylthiopyridine scaffold based potent c-Met inhibitors” (Bioorg Med Chem, 2013)
